Rows were chosen to be rich in hits. Some 1.3% of all compounds tested hit in one or more screens of this group.
procasp7 counter: counter-screen: procaspase-7 (human) activation | P55210 | recombinant procaspase-7, Ac-DEVD-pNA absorbance 405 nm; D23A/D198A/D206A triple mutant, cannot self-cleave; scale: DMSO 0, 5 µM enzyme 100 | activation, % at 8.5 µM | 0.093% of 330,000 active | AID 463210;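 active means percent activation above the screen-wide mean plus 3 SD, cut at about 25% in these data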
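buffer or medium = Zinc-free HEPES/NaCl buffer, pH 7.4 | material = Procaspase-7 triple mutant (PC-7 D3A) | input = 2 µM procaspase-7 mutant as dispensed | signal = Epi-absorbance of released pNA at 405 nm, two timepoints | timing = 1 h preincubation, 2 h reaction | replicates = singlicate compound testing | evaluation = % activation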
Hep lipid drop: modulators of hepatic lipid droplet formation | AML12 mouse hepatocytes, oleate lipid droplets, BODIPY imaging | inhibition, % at 6.5 µM | 0.4% of 240,000 active | AID 1656;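 active means lipid droplet intensity inhibited by at least 50%, with more than 500 cells counted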
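Material – mouse AML12 hepatocyte cell line, fixed after treatment · Compound dosing – one dose, 6.5 µM compound · Times – compound with oleate, overnight · Measured by – Image-based BODIPY and DAPI two-channel analysis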
VLA-4 inh: inhibition in a human VLA-4 binding assay; P13612; VLA-4 expressing cells, ligand binding flow cytometry; inhibition, % (about 7 µM as worked out from the volumes in the protocol); 0.2% of 330,000 active; AID 2557; in the data active means inhibition above about 50%
JMJD2C inh: inhibitors of human GASC-1 (JMJD2C) demethylase | Q9H3R0 | GST-JMJD2C(1-420) H3K9me3 demethylation, DELFIA europium | inhibition, % at 2.35 µM | 0.069% of 330,000 active | AID 2099;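 active means more than half of a compound's replicate wells show inhibition beyond 50%, single wells judged on their own value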;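 further: signal counts dimethyl H3K9 product captured on neutravidin plate; 0% = median of DMSO wells and 100% = 0.3 times that DMSO median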
GRK2 inh: inhibitors of human GRK2 displacing RNA aptamer | bead flow cytometry, FAM-aptamer displacement from GRK2 | inhibition of aptamer binding, % at 10 µM | 0.59% of 330,000 active;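 active means inhibition of aptamer binding above 40%, roughly 3 SD of noise, on plates passing a quality check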;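 further: median bead fluorescence of bound FAM aptamer so fluorescent compounds give negative values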
Target sequence (P25098 whole entry, looked up): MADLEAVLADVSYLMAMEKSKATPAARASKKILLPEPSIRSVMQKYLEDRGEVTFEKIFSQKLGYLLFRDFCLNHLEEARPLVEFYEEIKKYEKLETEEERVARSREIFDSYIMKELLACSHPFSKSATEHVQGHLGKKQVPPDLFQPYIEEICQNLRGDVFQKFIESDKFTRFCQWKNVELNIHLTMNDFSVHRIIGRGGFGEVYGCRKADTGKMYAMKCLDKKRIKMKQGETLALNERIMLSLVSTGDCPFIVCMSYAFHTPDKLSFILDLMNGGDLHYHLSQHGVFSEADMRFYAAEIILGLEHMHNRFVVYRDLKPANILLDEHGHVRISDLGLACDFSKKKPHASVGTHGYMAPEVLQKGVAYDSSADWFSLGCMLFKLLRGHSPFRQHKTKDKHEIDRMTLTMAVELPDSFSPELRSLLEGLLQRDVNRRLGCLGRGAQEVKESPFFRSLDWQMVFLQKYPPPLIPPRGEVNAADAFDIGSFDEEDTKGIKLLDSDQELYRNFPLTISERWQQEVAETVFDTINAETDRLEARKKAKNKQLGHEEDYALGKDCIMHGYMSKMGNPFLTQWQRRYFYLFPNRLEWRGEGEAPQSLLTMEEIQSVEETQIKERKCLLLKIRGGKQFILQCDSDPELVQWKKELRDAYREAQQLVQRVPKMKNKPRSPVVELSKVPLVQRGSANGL
proCasp3 act: activators of human procaspase-3; P42574; recombinant procaspase-3 D3A, Ac-DEVD-pNA absorbance 405 nm; activation, % at 8.5 µM; 0.11% of 330,000 active; AID 463141;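 active means activation above the mean of all tested compounds plus 3 SD, cut at about 21% in these data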;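 further: 0% = DMSO alone and 100% = DMSO wells spiked with extra 5 µM PC-3 D3A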
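Assay system: Procaspase-3 D3A mutant, all three cleavage aspartates alanine. Buffer or medium: Zinc-free HEPES saline buffer with Triton X-100. Times: 1 h compound preincubation, 2 h substrate hydrolysis at 25 °C. Measured by: 405 nm absorbance of p-nitroaniline, reads at 0 and 120 min. Read-out basis: percent activation relative to control range. Replicates: singlicate.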
VLA-4 mod pick: human VLA-4 allosteric modulation in cherry picked compounds | shares compounds with VLA-4 inh | 2% of 1,300 active | inhibition, % at 6.7 µM | AID 2813 | U937 cells, HUTS-21 LIBS mAb binding, flow cytometry; LDV ligand present at threefold Kd; in the data active means inhibition above about 40%;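 further: 0% = ligand without compound and 100% = no ligand background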
* hit, by the source's call; ? = inconclusive; / = no result given; ! = a repeat was not active.

SMILES	procasp7 counter	Hep lipid drop	VLA-4 inh	JMJD2C inh	GRK2 inh	proCasp3 act	VLA-4 mod pick
CN1C(=O)C(C)(C)c2cc(S(=O)(=O)NCCc3ccc(Cl)cc3)ccc21	8	-3	-7	-24	2	8	-5
COc1cc(F)ccc1CN1CCC(n2nccc2NC(=O)C2CCOC2)CC1 (stereo unspecified)	4	10	15	9	1	4	/
COc1cccc(-c2sc3ccccc3c2-c2ccc(OCCN3CCCCC3)cc2)c1	5	/	45	1	0	0	20
Cc1cc2oc(=O)cc(CN3CCN(C/C=C/c4ccccc4)CC3)c2cc1O	7	/	-4	-28	1	-8	/
CCOC(=O)c1cc(CC)sc1NC(=O)C(c1ccccc1)c1ccccc1	-1	/	-13	3	0	-9	-7
CCOC(=O)N1CCN(C(=O)c2cccc(NC3=NC4CS(=O)(=O)CC4S3)c2)CC1 (stereo unspecified)	1	21	10	-1	1	-2	7
CC1Sc2ccc(S(=O)(=O)CCC(=O)Nc3ccccc3Cl)cc2NC1=O (stereo unspecified)	-4	1	2	2	6	1	/
COC(=O)c1c(C)[nH]c(C(=O)C(C)OC(=O)c2cnc(C)cn2)c1C (stereo unspecified)	8	/	2	/	0	-1	/
CCn1c(SCC(=O)Nc2nc(C)cs2)nnc1C(NC(=O)c1ccccc1Cl)C(C)C (stereo unspecified)	4	28	0	-3	0	1	-7
CNC(=S)N/N=C/c1c(C)nn(-c2cccc(Cl)c2)c1Cl	16	23	40	-28	3	3	7
COC(=O)c1ccccc1NC(=O)C1CCN(C(=O)c2cc(OC)c(OC)c(OC)c2)CC1	-2	/	8	1	1	3	7
CN(c1nc2ccccc2[nH]c1=O)C1CCCCC1	-3	-19	-2	0	0	0	/
CN(Cc1cnc2nc(N)nc(N)c2n1)c1ccc(C(=O)N[C@@H](CCC(=O)O)C(=O)O)cc1	-1	/	55*!	-17	1	2	-2
O=C(CNC(=O)c1sc2ccccc2c1Cl)NCc1cccc(C(F)(F)F)c1	-3	/	53*	-2	4	6	0
CC(C)[C@@H]1CN=C(N)N1C[C@@H]1CCCN1C[C@H](C)N1C[C@@H](Cc2ccccc2)N(CCc2ccc(Cl)c(Cl)c2)C1=N	0	/	53*	/	0	4	3
Cc1ccccc1NC(=O)c1ccc2nc(N3CCOCC3)sc2c1	-2	-1	18	15	0	10	8
Cc1cc2oc(=O)cc(CN3CCOCC3)c2c(C)c1Cl	/	1	3	-1	0	/	/
N#CC1=C(N)Oc2c(ccc3ccccc23)C1c1cccs1 (stereo unspecified)	6	?	14	6	1	-2	/
Cc1c(C(=O)NC2CCS(=O)(=O)C2)oc2ccccc12 (stereo unspecified)	1	-16	43	-8	0	2	/
COc1ccc(-c2sc3ccc(OC)cc3c2-c2ccc(OCCN3CCOCC3)cc2)cc1	-1	/	/	/	2	-11	1
Cc1ccc(C2=NCCn3c2c2ccccc2[n+]3[O-])cc1	5	/	1	-3	0	7	/
CC(=O)c1c(Cl)nc2cccc3c2c1-c1ccccc1C3=O	5	6	-6	-5	3	-2	/
COC(=O)/C=C1\SC(=NC(=O)c2ccc(C)cc2)NC1=O	-12	1	51*	0	0	-11	2
Cc1ccnc(NS(=O)(=O)c2ccc(N)cc2)n1	11	/	7	-25	4	5	-1
O=C(N1CCOCC1)N1CCC(NC(=O)C23CC4CC(CC(C4)C2)C3)CC1	-7	16	52*	-10	0	9	12
CCN(C(=O)Cn1c(=O)oc2ccccc21)c1cccc(C(F)(F)F)c1	1	/	-10	-5	0	-6	9
CCOC(=O)c1c(C)[nH]c(C(=O)COC(=O)C2(C)CC2(Cl)Cl)c1C (stereo unspecified)	6	8	-9	-3	4	-2	3
CCN(CC)C(=O)Cn1c(=O)oc2ccccc21	7	-9	6	2	9	-2	-13

Screens from PubChem BioAssay.
